This note sets out measurements from the M2OR odorant receptor database.

What all share (settings): stereoisomer not certain
One experiment addresses T1, OR52A5 (Homo sapiens) (UniProt Q9H2C5).
T1 sequence (whole entry): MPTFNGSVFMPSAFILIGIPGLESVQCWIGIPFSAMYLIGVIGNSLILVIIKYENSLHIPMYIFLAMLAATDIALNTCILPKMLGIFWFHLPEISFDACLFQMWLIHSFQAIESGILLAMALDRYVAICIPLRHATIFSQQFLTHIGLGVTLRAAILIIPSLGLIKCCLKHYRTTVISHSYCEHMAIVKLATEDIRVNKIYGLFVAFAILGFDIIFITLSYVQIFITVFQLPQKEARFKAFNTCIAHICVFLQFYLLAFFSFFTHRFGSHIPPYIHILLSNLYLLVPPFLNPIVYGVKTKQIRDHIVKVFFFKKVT
The method in brief:
(§1)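 Each receptor–molecule pair is labelled responsive or non-responsive (inactive) according to whether the original authors judged the measured signal statistically different from baseline. The data were taken from the main text and supplementary material of published papers and checked for typos and inconsistencies. Assay methods differed by source, with transient luciferase assays in mammalian cell lines being common.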

Another experiment has as its target T2, OR52B2 (Homo sapiens) (UniProt Q96RD2).
T2 sequence (whole entry): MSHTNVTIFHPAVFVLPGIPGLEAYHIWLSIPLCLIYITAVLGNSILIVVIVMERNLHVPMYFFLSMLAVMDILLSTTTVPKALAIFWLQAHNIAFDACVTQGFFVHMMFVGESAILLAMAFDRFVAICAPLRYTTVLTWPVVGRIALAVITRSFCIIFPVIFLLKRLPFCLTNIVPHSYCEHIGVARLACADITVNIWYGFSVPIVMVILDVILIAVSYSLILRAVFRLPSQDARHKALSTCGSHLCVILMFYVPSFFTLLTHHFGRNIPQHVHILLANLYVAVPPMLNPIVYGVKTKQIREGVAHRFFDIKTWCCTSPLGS
The procedure, abridged:
as §1

Another experiment has as its target T3, OR52B4 (Homo sapiens) (UniProt Q8NGK2).
T3 sequence (whole entry): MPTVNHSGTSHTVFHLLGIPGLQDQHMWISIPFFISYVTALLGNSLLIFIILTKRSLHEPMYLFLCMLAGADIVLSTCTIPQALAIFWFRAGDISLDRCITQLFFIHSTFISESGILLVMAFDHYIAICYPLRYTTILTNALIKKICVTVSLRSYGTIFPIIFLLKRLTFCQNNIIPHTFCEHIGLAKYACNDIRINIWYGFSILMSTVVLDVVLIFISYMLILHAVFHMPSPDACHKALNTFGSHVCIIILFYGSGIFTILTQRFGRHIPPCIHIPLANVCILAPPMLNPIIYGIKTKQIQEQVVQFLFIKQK
The procedure, abridged:
as §1

In another experiment the target is T4, OR52B6 (Homo sapiens) (UniProt Q8NGF0).
T4 sequence (whole entry): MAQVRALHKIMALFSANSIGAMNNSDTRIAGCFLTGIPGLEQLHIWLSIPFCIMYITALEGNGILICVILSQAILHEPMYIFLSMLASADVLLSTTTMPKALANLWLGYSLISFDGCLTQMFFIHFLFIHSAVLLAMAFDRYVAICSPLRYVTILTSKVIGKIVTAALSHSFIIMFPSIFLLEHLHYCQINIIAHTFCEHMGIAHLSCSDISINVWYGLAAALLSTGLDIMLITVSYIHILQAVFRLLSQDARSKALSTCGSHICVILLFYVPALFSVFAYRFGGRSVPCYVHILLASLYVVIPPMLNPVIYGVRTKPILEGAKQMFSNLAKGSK
The method in brief:
as §1

The target in a further experiment is T5, OR52D1 (Homo sapiens) (UniProt Q9H346).
T5 sequence (whole entry): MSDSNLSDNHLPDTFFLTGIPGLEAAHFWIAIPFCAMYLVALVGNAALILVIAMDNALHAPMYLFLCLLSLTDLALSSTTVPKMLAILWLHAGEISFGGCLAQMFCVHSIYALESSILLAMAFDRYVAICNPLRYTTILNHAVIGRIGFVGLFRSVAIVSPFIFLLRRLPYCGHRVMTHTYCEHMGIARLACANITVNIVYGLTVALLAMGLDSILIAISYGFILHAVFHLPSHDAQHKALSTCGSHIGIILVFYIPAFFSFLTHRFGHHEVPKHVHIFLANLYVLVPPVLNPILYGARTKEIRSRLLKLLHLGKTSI
The method in brief: as §1

For a further experiment, the target named is OR52E1 (Homo sapiens) (UniProt Q8NGJ3). The method in brief:
as §1

The target in a further experiment is OR52E2 (Homo sapiens) (UniProt Q8NGJ4). The procedure, abridged:
as §1

A further experiment deals with OR52E4 (Homo sapiens) (UniProt Q8NGH9). The procedure, abridged: as §1
OR52E4 (Homo sapiens), sequence (Q8NGH9 whole entry): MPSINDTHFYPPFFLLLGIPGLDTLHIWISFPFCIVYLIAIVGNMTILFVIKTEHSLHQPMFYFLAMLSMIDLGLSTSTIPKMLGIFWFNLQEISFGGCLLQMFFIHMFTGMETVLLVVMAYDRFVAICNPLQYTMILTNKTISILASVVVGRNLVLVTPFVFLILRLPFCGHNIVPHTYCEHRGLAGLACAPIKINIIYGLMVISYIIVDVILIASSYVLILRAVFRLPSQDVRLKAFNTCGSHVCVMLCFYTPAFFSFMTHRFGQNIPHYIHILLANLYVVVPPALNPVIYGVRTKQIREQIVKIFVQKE
Another experiment concerns the target OR52E6 (Homo sapiens) (UniProt Q96RD3). The method in brief:
as §1

The target in the next experiment is OR52E5 (Homo sapiens) (UniProt Q8NH55). The procedure, abridged: as §1
OR52E5 (Homo sapiens), sequence (Q8NH55 whole entry): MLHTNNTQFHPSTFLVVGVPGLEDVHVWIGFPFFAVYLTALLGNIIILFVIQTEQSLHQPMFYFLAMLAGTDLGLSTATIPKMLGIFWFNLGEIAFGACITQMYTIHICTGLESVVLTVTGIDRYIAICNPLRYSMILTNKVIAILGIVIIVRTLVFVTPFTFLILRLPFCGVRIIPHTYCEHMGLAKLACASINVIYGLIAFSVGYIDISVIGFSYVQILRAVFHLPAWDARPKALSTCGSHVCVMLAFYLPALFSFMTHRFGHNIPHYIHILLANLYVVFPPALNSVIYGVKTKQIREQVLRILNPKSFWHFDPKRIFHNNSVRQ
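Note: active if original authors judged signal statistically different from baseline.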

OR52E6 (Homo sapiens), sequence (Q96RD3 whole entry): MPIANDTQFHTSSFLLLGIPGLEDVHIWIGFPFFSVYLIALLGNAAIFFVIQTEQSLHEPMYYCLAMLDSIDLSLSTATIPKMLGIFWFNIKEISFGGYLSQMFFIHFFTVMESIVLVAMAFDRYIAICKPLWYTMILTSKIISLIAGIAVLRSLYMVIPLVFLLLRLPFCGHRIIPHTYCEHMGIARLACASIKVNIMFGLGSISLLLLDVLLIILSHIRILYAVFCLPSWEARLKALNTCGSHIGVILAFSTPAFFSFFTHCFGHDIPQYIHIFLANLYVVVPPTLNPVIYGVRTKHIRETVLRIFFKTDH
OR52E1 (Homo sapiens), sequence (Q8NGJ3 whole entry): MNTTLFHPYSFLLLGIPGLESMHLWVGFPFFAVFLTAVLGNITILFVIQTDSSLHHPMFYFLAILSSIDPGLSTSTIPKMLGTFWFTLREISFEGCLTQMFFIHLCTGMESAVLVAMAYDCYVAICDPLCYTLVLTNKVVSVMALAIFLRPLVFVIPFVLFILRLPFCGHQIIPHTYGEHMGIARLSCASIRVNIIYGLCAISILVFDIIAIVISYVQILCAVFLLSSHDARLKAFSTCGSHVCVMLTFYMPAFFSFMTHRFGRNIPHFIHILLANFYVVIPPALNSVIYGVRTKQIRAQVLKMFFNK
OR52E2 (Homo sapiens), sequence (Q8NGJ4 whole entry): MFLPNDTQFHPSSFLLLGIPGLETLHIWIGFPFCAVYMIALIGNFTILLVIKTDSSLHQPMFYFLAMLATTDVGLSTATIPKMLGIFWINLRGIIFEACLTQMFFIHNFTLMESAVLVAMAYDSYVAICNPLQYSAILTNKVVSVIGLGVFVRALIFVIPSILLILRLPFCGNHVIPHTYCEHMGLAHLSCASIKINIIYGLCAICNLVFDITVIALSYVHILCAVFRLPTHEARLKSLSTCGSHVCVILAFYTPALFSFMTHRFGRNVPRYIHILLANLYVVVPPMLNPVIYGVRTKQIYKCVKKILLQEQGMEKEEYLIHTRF

Take `CC1=C(O)C(=O)C(C)O1` (configuration not stated): the “odorant receptor agonist call” value in the experiment with OR52A5 (Homo sapiens), with OR52B2 (Homo sapiens), in the experiment with OR52B4 (Homo sapiens), with OR52B6 (Homo sapiens), in the experiment with OR52D1 (Homo sapiens) and in the experiment with OR52E1 (Homo sapiens) was “inactive” each time. Besides, the “odorant receptor agonist call” value with OR52E2 (Homo sapiens), with OR52E4 (Homo sapiens) and in the experiment with OR52E6 (Homo sapiens) was “inactive” in each case.

For `CC1=C(O)C(=O)OC1C` (configuration not stated), the “odorant receptor agonist call” value with OR52A5 (Homo sapiens), with OR52B2 (Homo sapiens), with OR52B4 (Homo sapiens), with OR52B6 (Homo sapiens), in the experiment with OR52D1 (Homo sapiens) and with OR52E1 (Homo sapiens) was “inactive” in each case. The “odorant receptor agonist call” value with OR52E2 (Homo sapiens), in the experiment with OR52E4 (Homo sapiens) and in the experiment with OR52E6 (Homo sapiens) was “inactive” in each case.

As to `CCCCCCCCCCCC(=O)O`, the “odorant receptor agonist call” value with OR52D1 (Homo sapiens) is “inactive”.

With `O=c1ccc2ccccc2o1`, the “odorant receptor agonist call” value with OR52D1 (Homo sapiens) was “inactive”.

Turning to `CCCCCCCC(C)O` (configuration not stated), in the experiment with OR52D1 (Homo sapiens), the “odorant receptor agonist call” value was “active”.

As for `CC(CO)CS` (configuration not stated), the “odorant receptor agonist call” value in the experiment with OR52A5 (Homo sapiens), with OR52B2 (Homo sapiens), with OR52B4 (Homo sapiens), with OR52B6 (Homo sapiens), in the experiment with OR52D1 (Homo sapiens) and in the experiment with OR52E2 (Homo sapiens) was “inactive” in each case. Besides, the “odorant receptor agonist call” value with OR52E4 (Homo sapiens), with OR52E5 (Homo sapiens) and with OR52E6 (Homo sapiens) was “inactive” in each case.

Regarding `CCCCCCCCCCC(C)=O`, the “odorant receptor agonist call” value in the experiment with OR52D1 (Homo sapiens) is “inactive”.

For `COc1nccnc1CC(C)C`, the “odorant receptor agonist call” value with OR52D1 (Homo sapiens) is “active”.

Regarding `CC1=NC(C)C(C)S1` (configuration not stated), the “odorant receptor agonist call” value with OR52A5 (Homo sapiens), with OR52B2 (Homo sapiens), with OR52B4 (Homo sapiens), in the experiment with OR52B6 (Homo sapiens), with OR52D1 (Homo sapiens) and with OR52E1 (Homo sapiens) was “inactive” each time. Further, the “odorant receptor agonist call” value with OR52E2 (Homo sapiens), in the experiment with OR52E4 (Homo sapiens) and with OR52E6 (Homo sapiens) was “inactive” throughout.

Turning to `CCCCCCCCCC(=O)[O-].[H+]`, in the experiment with OR52D1 (Homo sapiens), the “odorant receptor agonist call” value was “inactive”.

As for `CCCCCCCCC(=O)O`, in the experiment with OR52B2 (Homo sapiens), the “odorant receptor agonist call” value was “inactive”. The “odorant receptor agonist call” value in the experiment with OR52D1 (Homo sapiens) is “active”.

As to `CC(=O)c1c(C)c([N+](=O)[O-])c(C(C)(C)C)c([N+](=O)[O-])c1C`, the “odorant receptor agonist call” value with OR52A5 (Homo sapiens), with OR52B2 (Homo sapiens), with OR52B4 (Homo sapiens), in the experiment with OR52B6 (Homo sapiens), with OR52D1 (Homo sapiens) and with OR52E1 (Homo sapiens) was “inactive” throughout. Moreover, the “odorant receptor agonist call” value with OR52E2 (Homo sapiens), in the experiment with OR52E4 (Homo sapiens), with OR52E5 (Homo sapiens) and in the experiment with OR52E6 (Homo sapiens) was “inactive” each time.

For the molecule `CCCC(=O)SC`, the “odorant receptor agonist call” value with OR52D1 (Homo sapiens) is “active”.

Turning to `CCCCCC(S)C(C)CO` (configuration not stated), the “odorant receptor agonist call” value with OR52A5 (Homo sapiens), with OR52B2 (Homo sapiens), with OR52B4 (Homo sapiens), with OR52B6 (Homo sapiens), with OR52D1 (Homo sapiens) and with OR52E2 (Homo sapiens) was “inactive” each time. Also, the “odorant receptor agonist call” value with OR52E4 (Homo sapiens), with OR52E5 (Homo sapiens) and with OR52E6 (Homo sapiens) was “inactive” in each case.

Take `CCCCCCCCCCO`: the “odorant receptor agonist call” value with OR52D1 (Homo sapiens) is “inactive”.

On to `CCC1OC(C)=C(O)C1=O` (configuration not stated), for which the “odorant receptor agonist call” value with OR52A5 (Homo sapiens), in the experiment with OR52B2 (Homo sapiens), with OR52B4 (Homo sapiens), in the experiment with OR52B6 (Homo sapiens), in the experiment with OR52D1 (Homo sapiens) and in the experiment with OR52E1 (Homo sapiens) was “inactive” throughout. Also, the “odorant receptor agonist call” value in the experiment with OR52E2 (Homo sapiens), in the experiment with OR52E4 (Homo sapiens) and in the experiment with OR52E6 (Homo sapiens) was “inactive” each time.

Take `CC1CCCCCCCCCCCCC(=O)C1` (configuration not stated): the “odorant receptor agonist call” value with OR52A5 (Homo sapiens), with OR52B2 (Homo sapiens), with OR52B4 (Homo sapiens), with OR52B6 (Homo sapiens), with OR52D1 (Homo sapiens) and with OR52E1 (Homo sapiens) was “inactive” in each case. Also, the “odorant receptor agonist call” value with OR52E2 (Homo sapiens), with OR52E4 (Homo sapiens), in the experiment with OR52E5 (Homo sapiens) and in the experiment with OR52E6 (Homo sapiens) was “inactive” in each case.

Turning to `CCC1OC(=O)C(O)=C1C` (configuration not stated), the “odorant receptor agonist call” value with OR52A5 (Homo sapiens), with OR52B2 (Homo sapiens), with OR52B4 (Homo sapiens), with OR52B6 (Homo sapiens), with OR52D1 (Homo sapiens) and in the experiment with OR52E1 (Homo sapiens) was “inactive” in each case. Also, the “odorant receptor agonist call” value in the experiment with OR52E2 (Homo sapiens), with OR52E4 (Homo sapiens) and with OR52E6 (Homo sapiens) was “inactive” in each case.

In the case of `CCCC(S)CCOC(C)=O` (configuration not stated), the “odorant receptor agonist call” value with OR52A5 (Homo sapiens), in the experiment with OR52B2 (Homo sapiens), in the experiment with OR52B4 (Homo sapiens), with OR52B6 (Homo sapiens), with OR52D1 (Homo sapiens) and with OR52E1 (Homo sapiens) was “inactive” in each case. Further, the “odorant receptor agonist call” value in the experiment with OR52E2 (Homo sapiens), with OR52E4 (Homo sapiens) and in the experiment with OR52E6 (Homo sapiens) was “inactive” each time.
